Test results reported in ChEMBL document CHEMBL1153346, “Structure-activity study of pentamidine analogues as antiprotozoal agents” (J Med Chem, 2009).

Key:
[1] = Selectivity index, ratio of IC50 for rat L6 cells to IC50 for Trypanosoma brucei rhodesiense STIB900 trypomastigotes; format: toxicity, cell-based; settings: read-out: Ratio IC50
Outline: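 Ratio of L6 IC50 to STIB900 IC50. L6 cells: 4000/well in RPMI 1640 with 10% FBS, 70 h at 37 °C. Bloodstream forms: 2000/well in supplemented MEM with 15% horse serum, 70 h at 37 °C. Both read by Alamar blue fluorescence; IC50s from sigmoidal curves, two independent runs in duplicate.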

L6 = assay: Cytotoxicity against rat L6 cells after 70 hrs by alamar blue assay; format: cell-based; settings: L6, 70 h
Outline: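 L6 rat myoblasts, 4000 per well, in RPMI 1640 with 2 mM L-glutamine, HEPES, NaHCO₃ and 10% FBS. Exposed to serial dilutions (DMSO ≤1%) for 70 h at 37 °C in humidified 5% CO₂. Resazurin then added for 2-3 h; fluorescence read at ex 536/em 588 nm. IC50 from sigmoidal curves; two independent runs in duplicate.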

Plasmodium falciparum = assay: Antiprotozoal activity after 48 hrs against chloroquine-resistant Plasmodium falciparum K1 infected erythrocytes by [3H]hypoxanthine uptake; format: functional, organism-based
Outline: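 Erythrocytic stages in infected human red cells (hematocrit 1.25%, parasitemia 0.3%) in supplemented RPMI 1640 with Albumax II. Serial dilutions incubated at 37 °C in 93% N2/4% CO2/3% O2. [3H]-hypoxanthine (0.5 µCi/well) added at 48 h, then 24 h more. Incorporation counted by scintillation. IC50 from sigmoidal curves; two independent runs in duplicate.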

[2] = test system: Trypanosoma brucei rhodesiense; assay: Antiprotozoal activity against Trypanosoma brucei rhodesiense STIB900 trypomastigotes after 70 hrs by alamar blue assay; format: functional, organism-based
Outline: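 Bloodstream forms, 2000 per well, in MEM with Earle's salts plus 0.2 mM 2-mercaptoethanol, 1 mM pyruvate, 0.5 mM hypoxanthine and 15% heat-inactivated horse serum. Exposed to serial dilutions (DMSO ≤1%) for 70 h at 37 °C in 5% CO₂. Resazurin then added for a further 2-6 h. IC50 from sigmoidal curves; two independent runs in duplicate.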

[3] = Selectivity index, ratio of IC50 for rat L6 cells to IC50 for chloroquine-resistant Plasmodium falciparum K1; format: toxicity, cell-based; settings: read-out: Ratio IC50
Outline: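 Ratio of L6 IC50 to K1 IC50. L6 cells: Alamar blue assay after 70 h, 37 °C. K1: [3H]-hypoxanthine incorporation in infected red cells over 48 + 24 h at 37 °C under low O2. IC50s from sigmoidal curves, two independent runs in duplicate.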

Leishmania donovani = assay: Antiprotozoal activity against Leishmania donovani MHOM/SD/62/1S-CL2D axenic amastigotes after 72 hrs; format: functional, organism-based
Outline: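 L. donovani axenic amastigotes, adapted from promastigotes and grown in amastigote medium at 37 °C. 6 × 10⁴ parasites per well with 2-fold compound dilutions (DMSO ≤1%), incubated 72 h at 37 °C in humidified 5% CO₂. Growth read by tetrazolium (CellTiter) absorbance at 490 nm. IC50 from a four-parameter dose-response fit. Average of duplicate determinations.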

[4] = Selectivity index, ratio of IC50 for rat L6 cells to IC50 for Leishmania donovani MHOM/SD/62/1S-CL2D axenic amastigotes; format: toxicity, cell-based; settings: read-out: Ratio IC50
Outline: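 Amastigotes: 6 × 10⁴ parasites/well with 2-fold dilutions, 72 h at 37 °C in 5% CO2. Growth read by tetrazolium CellTiter absorbance at 490 nm; IC50 from a four-parameter dose-response fit.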

**Q.** Which selectivity ratio [1] does the source give for `N=C(N)c1ccc(OCCCCCOc2ccc(C(=N)N)c(O)c2)cc1O` here?
**A.** > 24

**Q.** And the IC50 (L6)?
**A.** > 195 µM

**Q.** And the IC50 (Plasmodium falciparum)?
**A.** 1.29 µM

**Q.** And the IC50 [2]?
**A.** 7.96 µM

**Q.** What about the selectivity ratio [3] of the same compound?
**A.** > 151

**Q.** And the IC50 (Leishmania donovani)?
**A.** > 100 µM

**Q.** For `N=C(N)c1ccc(OCCCCCOc2ccc(C(=N)N)cc2[N+](=O)[O-])c([N+](=O)[O-])c1`, which selectivity ratio [1] is on record?
**A.** 381

**Q.** And the IC50 (L6)?
**A.** 37.3 µM

**Q.** And the IC50 (Plasmodium falciparum)?
**A.** 0.024 µM

**Q.** What about the selectivity ratio [4] of the same compound?
**A.** 3

**Q.** And the IC50 [2]?
**A.** 0.098 µM

**Q.** And the selectivity ratio [3]?
**A.** 1550

**Q.** What about the IC50 (Leishmania donovani) of the same compound?
**A.** 11.4 µM

**Q.** For `CNC(=N)c1ccc(OCCCOc2ccc(C(=N)NC)cc2OC)c(OC)c1`, which selectivity ratio [1] is on record?
**A.** 3100

**Q.** What about the IC50 (L6) of the same compound?
**A.** 177 µM

**Q.** What about the IC50 (Plasmodium falciparum) of the same compound?
**A.** 0.641 µM

**Q.** What about the selectivity ratio [4] of the same compound?
**A.** 7

**Q.** And the IC50 [2]?
**A.** 0.057 µM

**Q.** And the selectivity ratio [3]?
**A.** 276

**Q.** And the IC50 (Leishmania donovani)?
**A.** 25.3 µM

**Q.** Which results are given for `c1cc(OCCCCOc2cccc(C3=NCCN3)c2)cc(C2=NCCN2)c1`?
**A.** selectivity ratio [1]: > 95; IC50 (L6): > 185 µM; IC50 (Plasmodium falciparum): 0.107 µM; selectivity ratio [4]: > 5; IC50 [2]: 1.94 µM; selectivity ratio [3]: > 1730; IC50 (Leishmania donovani): 39.5 µM

**Q.** What does the source list for `CC(C)NC(=N)c1cccc(OCCCCCCOc2cccc(C(=N)NC(C)C)c2)c1`?
**A.** selectivity ratio [1]: 415; IC50 (L6): 107 µM; IC50 (Plasmodium falciparum): 0.006 µM; selectivity ratio [4]: 9; IC50 [2]: 0.258 µM; selectivity ratio [3]: 17800; IC50 (Leishmania donovani): 11.6 µM

**Q.** Which IC50 (L6) does the source give for `O=C(O)c1cc(C2=NCCN2)ccc1OCCCCCOc1ccc(C2=NCCN2)cc1C(=O)O` here?
**A.** > 151 µM

**Q.** And the IC50 (Plasmodium falciparum)?
**A.** > 1.68 µM

**Q.** What about the IC50 [2] of the same compound?
**A.** > 16.8 µM

**Q.** What about the IC50 (Leishmania donovani) of the same compound?
**A.** > 200 µM

**Q.** For `CCOC(=O)c1cc(C(=N)N)ccc1OCCCCCOc1ccc(C(=N)N)cc1C(N)=O`, which selectivity ratio [1] is on record?
**A.** > 15000

**Q.** And the IC50 (L6)?
**A.** > 165 µM

**Q.** And the IC50 (Plasmodium falciparum)?
**A.** 0.014 µM

**Q.** What about the selectivity ratio [4] of the same compound?
**A.** > 3

**Q.** What about the IC50 [2] of the same compound?
**A.** 0.011 µM

**Q.** And the selectivity ratio [3]?
**A.** > 11800

**Q.** What about the IC50 (Leishmania donovani) of the same compound?
**A.** 52.1 µM

**Q.** What does the source list for `CCOC(=O)c1cc(C(=N)N)ccc1OCCCCCOc1ccc(C(=N)N)cc1C(=O)OCC`?
**A.** selectivity ratio [1]: > 13; IC50 (L6): > 152 µM; IC50 (Plasmodium falciparum): 0.021 µM; IC50 [2]: 12.1 µM; selectivity ratio [3]: > 7240; IC50 (Leishmania donovani): > 50 µM

**Q.** Which results are given for `CCOC(=O)c1cc(C2=NCCN2)ccc1OCCCCCOc1ccc(C2=NCCN2)cc1C(=O)OCC`?
**A.** IC50 (L6): > 138 µM; IC50 (Plasmodium falciparum): 0.027 µM; selectivity ratio [4]: > 10; IC50 [2]: > 15.3 µM; selectivity ratio [3]: > 5110; IC50 (Leishmania donovani): 13.6 µM

**Q.** For `CC(C)NC(=N)c1cccc(OCCCCCOc2cccc(C(=N)NC(C)C)c2)c1`, which selectivity ratio [1] is on record?
**A.** > 421

**Q.** And the IC50 (L6)?
**A.** > 175 µM

**Q.** What about the IC50 (Plasmodium falciparum) of the same compound?
**A.** 0.004 µM

**Q.** What about the selectivity ratio [4] of the same compound?
**A.** > 11

**Q.** And the IC50 [2]?
**A.** 0.416 µM

**Q.** What about the selectivity ratio [3] of the same compound?
**A.** > 43800

**Q.** And the IC50 (Leishmania donovani)?
**A.** 15.4 µM

**Q.** With `c1cc(-c2nnn[nH]2)ccc1OCCCCCOc1ccc(-c2nnn[nH]2)cc1` as the compound, how does the IC50 (L6) read?
**A.** > 229 µM

**Q.** What about the IC50 (Plasmodium falciparum) of the same compound?
**A.** 8.31 µM

**Q.** And the selectivity ratio [4]?
**A.** 2

**Q.** What about the IC50 [2] of the same compound?
**A.** > 229 µM

**Q.** What about the selectivity ratio [3] of the same compound?
**A.** > 28

**Q.** And the IC50 (Leishmania donovani)?
**A.** > 100 µM

**Q.** With `C[C@@H]1CC[C@H]2[C@@H](C)C(=O)O[C@@H]3O[C@@]4(C)CC[C@@H]1[C@]32OO4` [ARTEMISININ] as the compound, how does the selectivity ratio [3] read?
**A.** 75000

**Q.** For `CC(C)NC(=N)c1ccc(OCCCCCOc2ccc(C(=N)NC(C)C)cc2C(=O)O)c(C(=O)O)c1`, which IC50 (L6) is on record?
**A.** > 144 µM

**Q.** What about the IC50 (Plasmodium falciparum) of the same compound?
**A.** > 1.6 µM

**Q.** And the IC50 [2]?
**A.** > 16 µM

**Q.** What about the IC50 (Leishmania donovani) of the same compound?
**A.** > 200 µM

**Q.** Which IC50 (L6) does the source give for `CN1CCN=C1c1ccc(OCCCCCOc2ccc(C3=NCCN3C)cc2)cc1` here?
**A.** > 176 µM

**Q.** What about the IC50 (Plasmodium falciparum) of the same compound?
**A.** 1.65 µM

**Q.** And the selectivity ratio [4]?
**A.** 2

**Q.** What about the IC50 [2] of the same compound?
**A.** > 19.6 µM

**Q.** And the selectivity ratio [3]?
**A.** > 107

**Q.** And the IC50 (Leishmania donovani)?
**A.** > 100 µM

**Q.** Which selectivity ratio [1] does the source give for `Nc1cc(C2=NCCN2)ccc1OCCCOc1ccc(C2=NCCN2)cc1N` here?
**A.** > 205

**Q.** What about the IC50 (L6) of the same compound?
**A.** > 167 µM

**Q.** And the IC50 (Plasmodium falciparum)?
**A.** 0.07 µM

**Q.** And the IC50 [2]?
**A.** 0.813 µM

**Q.** What about the selectivity ratio [3] of the same compound?
**A.** > 2390

**Q.** Which IC50 (L6) does the source give for `N=C(N)c1ccc(OCCCCCOc2ccc(C(=N)N)cc2C(=O)O)c(C(=O)O)c1` here?
**A.** > 165 µM

**Q.** What about the IC50 (Plasmodium falciparum) of the same compound?
**A.** 71.8 µM

**Q.** What about the IC50 [2] of the same compound?
**A.** > 18.3 µM

**Q.** What about the selectivity ratio [3] of the same compound?
**A.** 2

**Q.** With `CC(=N)Nc1ccc(OCCCCCOc2ccc(NC(C)=N)cc2)cc1` as the compound, how does the selectivity ratio [1] read?
**A.** > 66

**Q.** And the IC50 (L6)?
**A.** > 202 µM

**Q.** What about the IC50 (Plasmodium falciparum) of the same compound?
**A.** 0.048 µM

**Q.** What about the IC50 [2] of the same compound?
**A.** 3.04 µM

**Q.** What about the selectivity ratio [3] of the same compound?
**A.** > 4210

**Q.** And the IC50 (Leishmania donovani)?
**A.** > 100 µM
